Data set [1] is described as follows: Cmax in C57BL/6N mouse at 2 mg/kg, po. The note with it: in vivo. Also on record: dose 2 mg/kg, route oral. The format is ADME, organism-based.
For the next data set, the system named is Mus musculus. Put plainly: Dose normalized AUC in C57BL/6N mouse at 2 mg/kg, po. The format is ADME, organism-based. Also on record: dose 2 mg/kg, route oral. The conditions noted are these: in vivo.
Data set [2] has as its target Voltage-gated L-type calcium channel (Homo sapiens, UniProt Q13936+Q13698+Q01668+O60840). Briefly: Binding affinity to L-type calcium channel.
Data set [3] is described as follows: Half life in C57BL/6N mouse at 1 mg/kg, iv and 2 mg/kg, po. The format is ADME, organism-based. The note with it: in vivo.
A short description of data set [4]: Clearance in C57BL/6N mouse at 1 mg/kg, iv and 2 mg/kg, po. The format is ADME, organism-based. The conditions noted are these: in vivo.
Data set [5] in a line: Oral bioavailability in C57BL/6N mouse at 2 mg/kg. In kind it is ADME, organism-based. The conditions noted are these: in vivo.
Data set [6] in a line: Volume of distribution at steady state in C57BL/6N mouse at 1 mg/kg, iv and 2 mg/kg, po. In kind it is ADME, organism-based. The note with it: in vivo, read-out: Vdss.
Data set [7] deals with T1, Somatostatin receptor type 3 (Homo sapiens, UniProt P32745). The format is functional, cell-based, CHO.
T1 sequence (P32745 whole entry): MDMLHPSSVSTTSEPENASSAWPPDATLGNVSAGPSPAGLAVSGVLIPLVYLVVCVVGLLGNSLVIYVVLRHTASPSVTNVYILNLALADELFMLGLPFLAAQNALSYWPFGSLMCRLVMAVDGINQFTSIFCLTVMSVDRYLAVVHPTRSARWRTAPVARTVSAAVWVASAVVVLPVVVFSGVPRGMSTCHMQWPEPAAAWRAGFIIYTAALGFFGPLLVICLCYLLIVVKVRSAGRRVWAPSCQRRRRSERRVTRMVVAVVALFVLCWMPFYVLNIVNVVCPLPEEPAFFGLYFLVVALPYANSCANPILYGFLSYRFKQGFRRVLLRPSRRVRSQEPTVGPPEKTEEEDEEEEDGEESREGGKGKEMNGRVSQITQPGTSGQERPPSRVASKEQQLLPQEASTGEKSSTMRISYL
Data set [8] deals with T1, Somatostatin receptor type 3. Put plainly: Displacement of [125I]SS-14 from human SST3 receptor expressed in CHO cells after 60 mins by scintillation counting. The format is cell-based. In general terms: Loss of bound radioactivity is the signal in a displacement assay; it reports binding, not function.
Data set [9] has as its target Voltage-gated inwardly rectifying potassium channel KCNH2 (Homo sapiens, UniProt Q12809). Briefly: Displacement of [35S]MK499 from human Erg expressed in HEK293 cells after 60 mins by scintillation counting. The format is cell-based.
A short description of data set [10]: Activation of glucose-stimulated insulin secretion in C57BL/6J mouse pancreatic islets at 10 nM after 1 hr by ELISA in presence of 16 mM glucose relative to DMSO. In kind it is functional. The note with it: Pancreatic islet. A digest of the protocol: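 Pancreatic islets were isolated from normal C57BL/6J mice. Insulin secretion was measured at 2 and 16 mM glucose. Treatments were test agent at 10 μM, octreotide at 50 nM, the two combined, DMSO as negative control and GLP-1 at 10 nM as positive control. n = 4.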
On the technique in general: ELISA stands for enzyme-linked immunosorbent assay.

A short description of data set [11]: Inhibition of glucose-stimulated insulin secretion in C57BL/6J mouse pancreatic islets at 50 nM after 1 hr by ELISA. In kind it is functional, Pancreatic islet. Set-up: scale not given: the % may be the effect or the level left. Put shortly: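 Islets isolated from normal C57BL/6J mice were incubated at basal (2 mM) and stimulatory (16 mM) glucose, and insulin secretion was measured. DMSO served as the negative control and GLP-1 at 10 nM as the positive control. n = 4.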

The values below come from ChEMBL document CHEMBL2069262, “Stimulation of Glucose-Dependent Insulin Secretion by a Potent, Selective sst3 Antagonist” (ACS Med Chem Lett, 2012).

Usually Cmax stands for the highest concentration seen after dosing. Usually IC50 stands for the midpoint of a concentration-inhibition curve. The half-life is the time in which the quantity being followed falls by half. In general, bioavailability refers to the share of a dose that reaches the circulation, judged against a reference dose that is usually intravenous.

Molecules are shown by their SMILES. Calls of active or inactive are those of the source. The calls are words filed in the database; no cut-off is given here. Positions of bridges follow the written chain, without caps; N, C: chain ends. Non-standard residues stand in square brackets, D forms with d. Residues, ends and D or L forms follow the SMILES beside them. *: point of attachment. Threoninol(2S,3R) = C[C@@H](O)[C@H](CO)N*

Sequence of Voltage-gated inwardly rectifying potassium channel KCNH2 (Q12809 whole entry): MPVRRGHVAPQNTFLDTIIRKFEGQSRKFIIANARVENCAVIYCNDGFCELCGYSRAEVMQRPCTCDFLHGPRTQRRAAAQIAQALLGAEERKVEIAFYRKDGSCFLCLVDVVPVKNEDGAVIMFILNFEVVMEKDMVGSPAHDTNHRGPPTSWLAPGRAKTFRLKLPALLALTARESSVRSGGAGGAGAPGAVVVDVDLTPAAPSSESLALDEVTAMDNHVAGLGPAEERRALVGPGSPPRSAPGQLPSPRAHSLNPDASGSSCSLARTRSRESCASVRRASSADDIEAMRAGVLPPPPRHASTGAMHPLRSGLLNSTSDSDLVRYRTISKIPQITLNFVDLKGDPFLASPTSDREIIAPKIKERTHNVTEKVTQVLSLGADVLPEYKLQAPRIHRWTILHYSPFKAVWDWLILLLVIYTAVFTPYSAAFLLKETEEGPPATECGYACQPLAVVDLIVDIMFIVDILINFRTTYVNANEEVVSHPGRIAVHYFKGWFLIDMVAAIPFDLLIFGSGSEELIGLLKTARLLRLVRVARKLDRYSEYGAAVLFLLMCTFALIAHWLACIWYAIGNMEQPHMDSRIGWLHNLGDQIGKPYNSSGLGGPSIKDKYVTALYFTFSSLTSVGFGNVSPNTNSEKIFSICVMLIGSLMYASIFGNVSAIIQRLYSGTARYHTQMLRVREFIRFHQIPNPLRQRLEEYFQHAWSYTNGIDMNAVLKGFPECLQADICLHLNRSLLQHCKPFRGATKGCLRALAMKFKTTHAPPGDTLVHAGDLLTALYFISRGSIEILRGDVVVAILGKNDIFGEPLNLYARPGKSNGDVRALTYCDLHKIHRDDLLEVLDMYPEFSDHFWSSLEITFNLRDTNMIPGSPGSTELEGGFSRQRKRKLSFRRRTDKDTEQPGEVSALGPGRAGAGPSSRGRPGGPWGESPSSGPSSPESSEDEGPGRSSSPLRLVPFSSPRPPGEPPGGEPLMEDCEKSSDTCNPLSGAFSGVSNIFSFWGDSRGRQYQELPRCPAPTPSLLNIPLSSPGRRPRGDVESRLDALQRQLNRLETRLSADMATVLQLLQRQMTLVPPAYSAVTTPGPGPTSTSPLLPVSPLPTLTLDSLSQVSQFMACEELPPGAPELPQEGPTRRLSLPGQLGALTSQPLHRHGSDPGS

In the case of `c1ccc(-c2c[nH]c([C@H]3Cc4c([nH]c5ccccc45)C(C4CCCCC4)N3)n2)cc1` (stereo partly specified), the peak level in [1] (Cmax) was 60 nM. For the same compound, the AUC/dose in the data set on Mus musculus turned out to be 0.07 µM·h/mg. In addition, the IC50 in data set [2] was found to be 308 nM. The same compound showed a half-life in data set [3] of 8.4 min. The clearance in [4] was determined as 95 mL/min/kg. Besides, in [5], the bioavailability came to 15%. For the same compound, in data set [6], the Vd turned out to be 8.1 L/kg.
On to `CC(C)(C)OC(=O)N1CCC(C2N[C@@H](c3nc(-c4ccccc4)c[nH]3)Cc3c2[nH]c2ccccc32)CC1` (stereo partly specified), for which the IC50 in [7] amounted to 1000 nM; in [8], 7 nM.
As for `CNC(=O)N1CCC(C2N[C@@H](c3nc(-c4ccccc4)c[nH]3)Cc3c2[nH]c2ccccc32)CC1` (stereo partly specified), the results for the IC50 in data set [7], in data set [9] and in data set [8] were 180 nM, 240 nM and 35 nM, respectively.
With `O=S1(=O)CCC(C2N[C@@H](c3nc(-c4ccccc4)c[nH]3)Cc3c2[nH]c2ccccc32)CC1` (stereo partly specified), the results for the IC50 in data set [7], in data set [9] and in data set [8] were 290 nM, 100 nM and 120 nM, respectively.
Consider `COC(=O)N1CCC(C2N[C@@H](c3nc(-c4ccccc4)c[nH]3)Cc3c2[nH]c2ccccc32)CC1` (stereo partly specified), for which the IC50 turned out to be 66 nM in data set [7], 700 nM in data set [9] and 4 nM in data set [8].
`CS(=O)(=O)N1CCC(C2N[C@@H](c3nc(-c4ccccc4)c[nH]3)Cc3c2[nH]c2ccccc32)CC1` (stereo partly specified): in [8], the IC50 came to 44 nM.
On to `CCOCC1(COCC)N[C@@H](c2nc(-c3ccccc3)c[nH]2)Cc2c1[nH]c1ccccc21`, for which the Cmax in data set [1] came to 130 nM. The compound also returned an AUC/dose with Mus musculus of 0.06 µM·h/mg. The IC50 in data set [2] is listed as 1526 nM. In data set [3], this compound gave a half-life of 32.4 min. The clearance in [4] was 31 mL/min/kg. In data set [5], this compound registered a bioavailability of 4%. In addition, the Vd in data set [6] is 0.7 L/kg.
Regarding `CC[C@H](C)[C@H](NC(=O)[C@H](Cc1ccccc1)NC(=O)[C@H](CCC(=O)O)NC(=O)[C@H](CCCCN)NC(=O)[C@H](C)NC(=O)[C@H](C)NC(=O)[C@H](CCC(N)=O)NC(=O)CNC(=O)[C@H](CCC(=O)O)NC(=O)[C@H](CC(C)C)NC(=O)[C@H](Cc1ccc(O)cc1)NC(=O)[C@H](CO)NC(=O)[C@H](CO)NC(=O)[C@@H](NC(=O)[C@H](CC(=O)O)NC(=O)[C@H](CO)NC(=O)[C@@H](NC(=O)[C@H](Cc1ccccc1)NC(=O)[C@@H](NC(=O)CNC(=O)[C@H](CCC(=O)O)NC(=O)[C@H](C)N[C@@H](Cc1cnc[nH]1)C(=O)O)[C@@H](C)O)[C@H](C)O)C(C)C)C(=O)N[C@@H](C)C(=O)N[C@@H](Cc1c[nH]c2ccccc12)C(=O)N[C@@H](CC(C)C)C(=O)N[C@H](C(=O)N[C@@H](CCCCN)C(=O)NCC(=O)N[C@@H](CCCNC(=N)N)C(N)=O)C(C)C`, the outcome in data set [10] was Active.
`C[C@@H](O)[C@H](CO)NC(=O)[C@@H]1CSSC[C@H](NC(=O)[C@H](N)Cc2ccccc2)C(=O)N[C@@H](Cc2ccccc2)C(=O)N[C@H](Cc2c[nH]c3ccccc23)C(=O)N[C@@H](CCCCN)C(=O)N[C@@H]([C@@H](C)O)C(=O)N1` (H-[dF]CF[dW]KTC-{Threoninol(2S,3R)}; disulfide 2-7): the Activity in data set [11] is 39%.
For the compound `[O-][S+]1CCC(C2N[C@@H](c3nc(-c4ccccc4)c[nH]3)Cc3c2[nH]c2ccccc32)CC1` (single isomer, unassigned; isomer 1), the IC50 in [7] was found to be 380 nM; in [8], 220 nM.
Consider `CC(=O)N1CCC(C2N[C@@H](c3nc(-c4ccccc4)c[nH]3)Cc3c2[nH]c2ccccc32)CC1` (stereo partly specified), for which the IC50 in [7] was 46 nM; in data set [9], 9800 nM; in data set [8] it was 16 nM.
For `CCCCC1(CCCC)N[C@@H](c2nc(-c3ccccc3)c[nH]2)Cc2c1[nH]c1ccccc21`, the IC50 in data set [2] came out at 128 nM; in [9], 150 nM. This compound also had a clearance in [4] of 126 mL/min/kg.
For `[O-][S+]1CCC(C2N[C@@H](c3nc(-c4ccccc4)c[nH]3)Cc3c2[nH]c2ccccc32)CC1` (single isomer, unassigned; isomer 2), the IC50 in [7] was found to be 24 nM; in data set [9] it was 100 nM; in data set [8], 21 nM.
Taken in the same sequence, the figures for `c1ccc(-c2c[nH]c([C@H]3Cc4c([nH]c5ccccc45)C(C4CCSCC4)N3)n2)cc1` (stereo partly specified) were 10 nM, 120 nM and 1.7 nM.
Regarding `c1ccc(-c2c[nH]c([C@H]3Cc4c([nH]c5ccccc45)[C@H](C4CCOCC4)N3)n2)cc1`, the IC50 came to 1200 nM in [7] and 390 nM in data set [8].
As for `c1ccc(-c2c[nH]c([C@H]3Cc4c([nH]c5ccccc45)C(C4CCNCC4)N3)n2)cc1` (stereo partly specified), the IC50 in data set [7] came to 220 nM; in data set [8], 63 nM.
